Source: PubChem BioAssay
CAL PDZ FP-1: CAL PDZ (human) peptide binding inhibition | Q9HD26 | purified CAL PDZ, TMR-peptide fluorescence polarization, 1 h | inhibition, % at 24.9 µM | 0.92% of 300,000 active | AID 602252;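 active = mean inhibition of at least 30% with at least half of replicates also reaching 30%; inconclusive = no clear call, values can overlap the other calls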;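 also: 0% = DMSO neutral control and 100% = excess unlabeled competitor peptide PRC23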
SIRT5 block: blocks human SIRT5 desuccinylation of peptide | 1.1% of 330,000 active | Purified SirT5, succinyl-peptide AMC, trypsin-coupled fluorescence | AID 652115 | inhibition, % at 15 µM; in the data active = inhibition above about 15%; inconclusive = no clear call, values can overlap the other calls
ERAP1 inh: ERAP1 (human) enzyme inhibition; AID 652197; Q9NZ08; inhibition, % at 10.7 µM; recombinant ERAP1, Leu-AMC fluorescence, 60 min; 0.15% of 340,000 active;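 active = mean replicate inhibition of at least 30%, or all replicates individually reaching that 30% level; inactive = mean below 30% and not every replicate reaching it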;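 also: 0% = neutral control wells and 100% = L-leucinethiol positive control wells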
Target sequence (Q9NZ08 whole entry, looked up): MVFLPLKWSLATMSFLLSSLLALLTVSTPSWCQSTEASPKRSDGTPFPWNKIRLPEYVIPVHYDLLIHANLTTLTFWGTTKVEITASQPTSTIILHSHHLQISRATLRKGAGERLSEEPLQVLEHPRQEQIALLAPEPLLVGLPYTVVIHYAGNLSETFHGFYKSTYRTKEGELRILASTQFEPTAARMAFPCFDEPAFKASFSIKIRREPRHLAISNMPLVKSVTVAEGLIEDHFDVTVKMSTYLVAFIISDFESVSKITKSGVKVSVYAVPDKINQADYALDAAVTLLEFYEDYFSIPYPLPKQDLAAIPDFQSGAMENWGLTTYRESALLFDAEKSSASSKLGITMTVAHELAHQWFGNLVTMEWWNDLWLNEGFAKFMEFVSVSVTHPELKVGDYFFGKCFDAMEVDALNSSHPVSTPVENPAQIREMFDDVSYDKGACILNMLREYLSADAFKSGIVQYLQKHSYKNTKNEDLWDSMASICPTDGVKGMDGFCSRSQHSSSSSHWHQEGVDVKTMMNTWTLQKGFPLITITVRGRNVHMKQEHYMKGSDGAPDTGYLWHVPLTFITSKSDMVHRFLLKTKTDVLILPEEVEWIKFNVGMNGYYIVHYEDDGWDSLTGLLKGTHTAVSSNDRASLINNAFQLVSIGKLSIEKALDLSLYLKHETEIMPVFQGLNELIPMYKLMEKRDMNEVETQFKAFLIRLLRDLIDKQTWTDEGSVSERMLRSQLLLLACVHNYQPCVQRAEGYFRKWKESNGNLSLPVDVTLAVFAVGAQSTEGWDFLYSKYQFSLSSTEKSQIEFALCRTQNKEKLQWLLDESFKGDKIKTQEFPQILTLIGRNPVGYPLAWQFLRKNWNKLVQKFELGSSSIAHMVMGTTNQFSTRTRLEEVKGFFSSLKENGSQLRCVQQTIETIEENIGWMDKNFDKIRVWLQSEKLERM
DENV2 CPE rescue: protects cells from dengue virus 2 cytopathic effect; 1.7% of 350,000 active; DENV2-infected cells, cytopathic effect rescue, plate reader; CPE inhibition, % at 9.99 µM; AID 651640; in the data active = CPE inhibition above about 20%, passing the limit was not always enough; inconclusive = no clear call, values can overlap the other calls; tested in BHK-21 cells;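 also: 0% = median of neutral control wells and 100% = median of positive control wells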
S100A4 MyoIIA: S100A4-myosin IIA interaction inhibition. P26447. S100A4/TAMRA-MyoIIA peptide fluorescence polarization. inhibition, % at 10.7 µM. 0.14% of 360,000 active. AID 652163;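 active = mean inhibition of at least 70% across replicates, with every replicate also reaching that level; inconclusive = mean inhibition reaches 70% but some replicates fall short; inactive = mean inhibition below 70%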
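Assay system: human S100A4 monomer with TAMRA-labelled myosin IIA peptide / Buffer or medium: Calcium-containing HEPES buffer, pH 7.2 / Reagent: TAMRA-labelled myosin IIA heavy-chain peptide probe, 5 nM / Compound: one dose per compound / Timing: polarization read 5 min after assay mix addition, stable 5–60 min / Benchmarks: neutral control DMSO, positive control TFP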
CAL PDZ FP-2: inhibitors of human CAL PDZ peptide binding. Q9HD26. purified CAL PDZ, TMR-peptide fluorescence polarization, 1 h. inhibition, % at 20 µM. 0.02% of 330,000 active;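 active = highest replicate inhibition of at least 40%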;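 also: plate controls were DMSO neutral control wells for no effect and unlabeled competitor peptide control wells for full effect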
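Material: tagged CAL PDZ domain; buffer or medium: 25 mM sodium phosphate pH 7.4, 150 mM NaCl, TCEP, IgG, Thesit; compound dosing: single point, 20 µM; schedule: 1 h incubation at room temperature before polarization reading; measured by: FP readout, S and P plane fluorescence; read-out basis: percent inhibition from loss of millipolarization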
Numbers without * were called inactive; ? = inconclusive; . = no result shown. Most compounds without a hit are left out; they make up all but 2.9% or so of the library.

SMILES | CAL PDZ FP-1 | SIRT5 block | ERAP1 inh | DENV2 CPE rescue | S100A4 MyoIIA | CAL PDZ FP-2
Cn1c(=O)n(CC(=O)Nc2ccccc2)c2ccccc21 | -1 | . | . | . | . | 1
C[C@H]1CN([C@@H](C)CO)C(=O)c2cc(NC(=O)NC3CCCCC3)ccc2O[C@H]1CN(C)C(=O)Nc1ccccc1 | . | . | 1 | 4 | -3 | .
Cn1cnc(S(=O)(=O)N2CCCCN3[C@H](CO)[C@@H](c4ccc(-c5ccccc5)cc4)[C@H]3C2)c1 | . | 0 | -1 | 26* | 6 | .
O=C(C1CCCN(S(=O)(=O)c2cccnc2)C1)N1CCN(c2ccccn2)CC1 (centres undefined) | . | . | -4 | 87* | 0 | -1
COc1ccc(-n2nnc3c(=O)n(CC(=O)N4CCCCC4)cnc32)cc1 | . | 15* | 3 | -5 | -1 | -1
CC(=O)NCc1ccc(C(=O)COC(=O)COc2ccc(Cl)c(C)c2)s1 | 3 | 1 | 1 | 65* | -3 | -1
O=C(c1cccc(F)c1)N1CCN(C(=O)C2CC2)CC1 | 4 | . | . | . | . | -2
C[C@H]1CN([C@@H](C)CO)C(=O)c2cc(NC(=O)CCC(F)(F)F)ccc2O[C@@H]1CN(C)S(=O)(=O)c1cccs1 | . | -5 | -1 | ? | -17 | .
COc1ccc(NC(=O)Nc2cccc3c2O[C@H](CN(C)Cc2ccccc2)[C@@H](C)CN([C@H](C)CO)C3=O)cc1 | . | -1 | 0 | 5 | 8 | .
COc1ccc(NC(=O)N(C)C[C@H]2OCCCC[C@H](C)Oc3ccc(NC(=O)Nc4c(C)noc4C)cc3C(=O)N([C@H](C)CO)C[C@@H]2C)cc1 | . | 0 | -3 | -3 | 13 | .
COc1ccc(S(=O)(=O)Nc2ccc3c(c2)C(=O)N([C@H](C)CO)C[C@@H](C)[C@H](CN(C)C)OCCCC[C@@H](C)O3)cc1 | . | -3 | 2 | 2 | -6 | .
O=C(NC[C@H]1CC[C@@H]2[C@@H](CN2Cc2ccc(Oc3ccccc3)cc2)O1)C1CCOCC1 | . | -5 | 3 | -9 | -1 | .
O=[N+]([O-])c1ccc2[nH]c(O)c(N=NC3CCS(=O)(=O)C3)c2c1 (centres undefined) | 3 | 25* | 0 | 2 | -7 | -2
COCC(=O)N1CC2(C1)[C@@H](c1ccc(-c3cccc(F)c3)cc1)[C@H](CO)N2C(=O)COC | . | -2 | -4 | -11 | 5 | .
COc1ccc(C(=O)C2CCCN(Cc3cn[nH]c3-c3ccccc3)C2)cc1OC (centres undefined) | . | 29* | 21 | -2 | 0 | -1
C[C@@H]1CN([C@@H](C)CO)C(=O)c2cc(C3=CCCCC3)cnc2O[C@@H]1CN(C)C(=O)NC1CCCC1 | . | 2 | 0 | 6 | 3 | .
CC(=O)Nc1cccc(-c2cc(NC=O)c3ncc(-c4ccc(C(C)=O)cc4)n3c2)c1 | . | . | 3 | 34* | 5 | .
CCN1[C@@H]2c3ccc(-c4cncnc4)c(=O)n3C[C@@H]2[C@@H](CO)[C@@H]1C(=O)OC | . | 2 | 1 | 0 | 4 | .
COc1ccc(-n2nnc3c(=O)n(CC(=O)N4CCCc5ccccc54)cnc32)cc1 | -8 | -15 | 3 | -5 | 1 | -1
CCOC(=O)[C@]12CCC=C1N(CCC1=CCCCC1)C(=O)[C@H](CC(=O)NCCCCc1ccccc1)C2 | . | 1 | -1 | 85* | -2 | .
CCC(C(=O)Nc1c(C)cccc1C)n1c(-c2ccc(=O)[nH]c2)nc2ccccc21 (centres undefined) | . | . | -1 | 33* | 0 | .
O=C(N[C@H]1CC[C@H](CCn2cc(C3(O)CCCC3)nn2)O[C@H]1CO)C1CCOCC1 | . | . | -3 | 32* | 26 | .
c1cc(-c2ccc(N3CCOCC3)cc2)n2cnnc2c1 | . | -9 | 6 | 24* | -6 | .
C[C@H]1CN([C@@H](C)CO)C(=O)Cc2cc(NC(=O)C3CCCCC3)ccc2O[C@@H]1CN(C)C(=O)Nc1ccccc1 | . | -5 | -1 | 8 | -15 | .
COc1ccc(NC(=O)N(C)C[C@@H]2Oc3c(NS(=O)(=O)c4ccc(C)cc4)cccc3C(=O)N([C@@H](C)CO)C[C@H]2C)cc1 | . | 4 | -4 | -1 | 8 | .
SMILES | CAL PDZ FP-1 | SIRT5 block | ERAP1 inh | DENV2 CPE rescue | S100A4 MyoIIA | CAL PDZ FP-2
CN(C)C(CNC(=O)CCNC(=O)c1ccc(Cl)cc1)c1ccco1 (centres undefined) | -1 | 24* | -1 | -3 | 3 | -1
CN(C)Cc1cn(CC[C@@H]2CC[C@@H](NC(=O)Nc3ccc4c(c3)OCO4)[C@H](CO)O2)nn1 | . | . | . | 7 | . | .
CCc1cc(=O)oc2c3c(cc(OCC(=O)NC4CC4)c12)OC(C)(C)CC3 | 4 | . | 2 | -1 | -1 | -2
CCCN(C)C[C@H]1Oc2ncc(-c3cccc(C#N)c3)cc2C(=O)N([C@H](C)CO)C[C@@H]1C | . | 1 | 1 | 15 | 26 | .
Cc1c(NS(=O)(=O)c2cccc(C(=O)NCc3ccccc3Cl)c2)c(=O)n(-c2ccccc2)n1C | . | 16* | -1 | -1 | -2 | 0
CC(C)c1cn(CC[C@@H]2CC[C@H](NC(=O)C3CCOCC3)[C@H](CO)O2)nn1 | . | -2 | 1 | 31* | 14 | .
C#CCNC(=O)C[C@@H]1C[C@@]2(C(=O)OCC)CCCC=C2N(CCCCCCCC)C1=O | . | 17* | . | 0 | -5 | .
Cc1ccc(/C=N/NC(=O)C[n+]2ccccc2)s1 | 2 | -5 | . | 5 | -8 | -1
COc1ccccc1-c1cn(CC[C@@H]2CC[C@H](NC(=O)C3CCOCC3)[C@H](CO)O2)nn1 | . | 7 | 0 | 7 | 0 | .
CC(C)NC(=O)Nc1ccc2c(c1)C(=O)N([C@@H](C)CO)C[C@@H](C)[C@H](CN(C)Cc1ccc(C(=O)O)cc1)OCCCC[C@H](C)O2 | . | 0 | -3 | 5 | 10 | .
CC(=O)Nc1ccc2c(c1)Cc1cc(N3C(=O)C=CC3=O)ccc1-2 | -5 | -4 | 34* | -3 | -8 | 1
